Bioassay records: PubChem BioAssay, several laboratories
NR2F2 inh – inhibitors of human COUP-TFII (NR2F2) | P24468 | HEK293T NGFI-A luciferase reporter, luminescence | inhibition, % at 8.6 µM | 370,000 tested, 0.7% active;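 active = inhibition above a per-plate cutoff, mean inhibition of test wells between control levels plus 3 SD, cut at about 38% in these data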;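 note: cells cotransfected with COUP-TFII expression vector driving the NGFI-A reporter; 0% = median of COUP-TF2 test wells and 100% = reporter-only cells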
Target sequence (P24468 whole entry, looked up): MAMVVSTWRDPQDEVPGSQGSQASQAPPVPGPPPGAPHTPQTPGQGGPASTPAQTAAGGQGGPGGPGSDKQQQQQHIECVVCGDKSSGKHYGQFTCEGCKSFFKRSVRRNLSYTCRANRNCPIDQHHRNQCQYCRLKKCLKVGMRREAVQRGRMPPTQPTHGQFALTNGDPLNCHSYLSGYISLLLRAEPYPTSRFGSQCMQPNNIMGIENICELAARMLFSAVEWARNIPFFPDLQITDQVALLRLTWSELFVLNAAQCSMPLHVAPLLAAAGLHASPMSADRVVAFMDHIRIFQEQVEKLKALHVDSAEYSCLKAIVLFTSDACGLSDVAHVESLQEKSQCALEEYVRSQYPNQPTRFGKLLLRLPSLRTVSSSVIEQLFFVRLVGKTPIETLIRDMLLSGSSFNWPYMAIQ
NR2E3 ag-1 – agonists of human NR2E3 nuclear receptor. AID 602229. 360,000 tested, 0.35% active. CHO-S Gal4-NCOR/VP16-NR2E3 two-hybrid, luciferase. inhibition of corepressor binding, % at 3.98 µM;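 active = inhibition above the mean of all tested compounds plus 3 SD, cut at about 70% in these data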;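 note: 0% = DMSO with NR2E3 transfected cells and 100% = cells lacking NR2E3 construct; higher means lower luciferase signal from less NR2E3 corepressor binding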
CHT inh – inhibits the human high affinity choline transporter | Q9GZV3 | CHT-expressing cells, membrane potential dye, choline response; hits give low values | 310,000 tested, 0.86% active | B-score at 10 µM;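 active = B-score over 3 SD under the library average, and starting fluorescence ratio not unusually high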;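 note: choline stimulus applied at its EC90 after an EC20 pre-addition; B-score computed on integrated fluorescence ratio after choline addition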
NR2E3 ag-2 – activates human photoreceptor nuclear receptor NR2E3 | AID 2300 | GST-NR2E3/biotin-RetCOR TR-FRET, 1536-well | inhibition of corepressor binding, % at 4.78 µM | 320,000 tested, 0.12% active;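 active = percent inhibition above the cutoff of mean plus 3 SD of all tested compounds, set per screening campaign, cut at about 20% in these data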;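 note: 0% = DMSO wells and 100% = biotin wells as full block of FRET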
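System: GST-NR2E3 and biotin-RetCOR proteins; probe or stimulus: 7 nM biotin-RetCOR; doses: compound at 4.8 µM, single dose; schedule: Compound–protein incubation for 5 h at 4 °C; detection: time-resolved FRET; read-out: percent inhibition; controls: biotin wells as high control, 0.6% DMSO wells as low control; format: 1536-well plates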
GalR3 antagonist – human GalR3 antagonism | O60755 | HEK293 GalR3-CNG cAMP membrane potential fluorescence; galR3 body fused to GalR1 C-terminus | inhibition, % at 3 µM | 360,000 tested, 0.44% active | AID 651719;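 active = inhibition above the screen-wide average plus 3 SD, cut at about 13% in these data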;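 note: forskolin and galanin both at EC90 stimulate the cells; cAMP rise reported by CNG channel membrane potential dye signal; 0% = forskolin plus galanin with DMSO and 100% = forskolin alone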
Target sequence (O60755 1-299 limits assumed): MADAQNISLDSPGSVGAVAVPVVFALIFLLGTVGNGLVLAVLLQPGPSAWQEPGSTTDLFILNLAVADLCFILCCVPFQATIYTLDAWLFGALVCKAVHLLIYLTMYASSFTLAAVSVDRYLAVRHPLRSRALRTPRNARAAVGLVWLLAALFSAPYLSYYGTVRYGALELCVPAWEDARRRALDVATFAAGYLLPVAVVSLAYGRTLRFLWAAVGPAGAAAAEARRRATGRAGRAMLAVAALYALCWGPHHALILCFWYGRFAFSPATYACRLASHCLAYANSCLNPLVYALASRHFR
CHT PAM – allosteric activators of human choline transporter CHT; 310,000 tested, 0.49% active; CHT-expressing cells, membrane potential dye, choline EC20; hits give high values; LV-AA mutant CHT in HEK293 cells; Q9GZV3; B-score at 10 µM;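 active = initial fluorescence not abnormally high and integrated response B-score, plate-corrected, over 3 SD above library mean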
CHT activ conf – confirmation of human choline transporter (CHT) activators; shares compounds with CHT PAM; CHT-expressing cells, membrane potential dye fluorescence (FDSS); % of choline EC20–EC90 response window; HEK293 expressing CHT LV-AA mutant; choline added at its EC20; activation, % at 10 µM; 2,500 tested, 91% active;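 active = primary screen active, with duplicate mean activation above negative control mean plus 3 SD, cut at about 11% in these data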
HEK293 MP dye – CHT activator counter-screen hit in parental HEK293 cells; shares compounds with CHT PAM; membrane potential dye fluorescence (FDSS); measured after EC20 choline addition; ratio readout change at 10 µM, hits read low; 2,500 tested, 62% active;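 active = duplicate-averaged ratio beyond 3 SD from buffer wells, up or down, though filed actives are nearly all decreases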
NR2E3 ag confirm – confirmation of human NR2E3 agonists; 2,300 tested, 51% active; shares compounds with NR2E3 ag-1; CHO-S mammalian two-hybrid NR2E3-NCOR, luciferase luminescence; inhibition, % at 3.98 µM;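 active = average inhibition above a cutoff equal to the mean inhibition of all tested compounds plus one SD, cut at about 70% in these data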;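 note: 0% = DMSO in NR2E3 cells and 100% = DMSO in cells lacking NR2E3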
VP16 counter – reduces GAL4-VP16 reporter signal in NR2E3 counterscreen. shares compounds with NR2E3 ag-1. CHO-S GAL4-VP16 luciferase reporter, luminescence. inhibition, % at 3.98 µM. 2,300 tested, 29% active. AID 624379;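 active = mean inhibition above a cutoff equal to the average over all tested compounds plus one standard deviation, cut at about 70% in these data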;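 note: luciferase from a UAS reporter driven by GAL4-VP16 transactivation; 0% = DMSO with VP16-transfected cells and 100% = DMSO with cells lacking VP16; higher means less reporter light so more repression of VP16 activity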
Gal4-VP16 ctr – VP16 inhibition counter-screen for COUP-TFII | shares compounds with NR2F2 inh | HEK293 Gal4-VP16 luciferase reporter, luminescence | inhibition, % at 8.5 µM | 2,500 tested, 25% active | AID 687007; in the data active = inhibition above about 13%
COUP-TFII conf – confirmation of human COUP-TFII (NR2F2) inhibitors | inhibition, % at 8.5 µM | AID 687008 | shares compounds with NR2F2 inh | 2,500 tested, 45% active | HEK293 NGFI-A luciferase reporter, luminescence;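 active = mean inhibition over three repeats above a set limit taken from the earlier primary screen, cut at about 38% in these data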;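 note: 100% = cells given the luciferase reporter alone without the COUP-TF2 vector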
* hit, by the source's call; i = inactive; . = no result given; ! = a repeat was not active. Rows were chosen to be rich in hits. Some 2.3% of all compounds tested hit in one or more screens of this group.

SMILES	NR2F2 inh	NR2E3 ag-1	CHT inh	NR2E3 ag-2	GalR3 antagonist	CHT PAM	CHT activ conf	HEK293 MP dye	others
COCCN1Cc2cc(=O)n3c([nH]c4ccccc43)c2C1=N	1.3	-19.2	i	-7.8	-2.0	i	53.1*	-42.3*
C[C@H](NC(=O)OCc1ccccc1)[P+](=O)O	-11.1	.	.	.	.	.	.	.
N=C1c2ccccc2CN1c1ccc(F)c([N+](=O)[O-])c1	-32.8	-0.6	i	4.7	2.0	i	46.1*	-25.6*
CN1CCN(c2ccc3nccnc3c2)CC1	-2.2	-3.9	i	1.3	-6.3	i	16.3*	i
CN1CCc2nc3sc(C#N)c(N)c3c(-c3cccs3)c2C1	13.2	3.5	i	-2.6	-6.6	8.55*	38.7*	-58.5*
S=P(c1ccccc1)(c1ccccc1)c1c[n+](Cc2ccccc2)c2ccccn12	16.4	.	.	.	.	.	.	.
Cc1nonc1OCCNc1ccc([N+](=O)[O-])c2cccnc12	-6.0	-20.8	i	-3.6	-1.8	i	.	.
Cc1cccn2c(NCC3CCCO3)c(C(C)C)nc12 (configuration not stated)	4.5	-9.5	i	5.1	-4.9	i	.	.
COc1ccccc1N	1.4	.	.	.	-2.9	.	.	.
O=C(c1ccco1)c1cn(Cc2ccccc2)c2ccccc12	-8.9	-62.0	i	2.0	-8.4	7.38*	23.2*	i
C=CCN1C[C@H](C)N(C(c2ccc(C(=O)N(CC)CC)cc2)c2cccc(OC)c2)CC1C (some centres not stated)	-6.0	.	.	.	-2.0	.	.	.
CCNC(=S)N(C)CCc1cc2c(c(OC)c1C=C1C(=O)N(C)C(=O)N(C)C1=O)OCO2	-28.3	-11.5	i	1.6	-0.2	i	.	.
Cc1cc(-c2ccccc2)cc(C)[n+]1Cc1ccccc1	3.1	-8.7	i	1.1	-4.3	7.39*	12.0*	-28.8*
N=C1c2ccccc2CN1c1cccc([N+](=O)[O-])c1	10.8	-19.6	i	1.3	-0.8	i	53.9*	-37.6*
O=C1Nc2ccccc2/C1=C/c1cnc[nH]1	-26.7	47.6	i	-9.1	1.0	i	45.3*	-29.8*	NR2E3 ag confirm=25.8;VP16 counter=-1.3
O=C(NCCN1CCC2(CC1)C(=O)NCN2c1ccccc1)c1cccc2c1-c1ccccc1C2=O	18.5	.	.	.	-4.4	.	.	.
COc1cc2c3c(c1OC)-c1cc(O)ccc1CC3NCC2 (configuration not stated)	4.4	-14.3	i	4.0	-5.3	i	48.2*	-42.1*
CCN(CC)C1=NC(=[N+](CC)CC)c2ccccc21	45.5*	-2.8	i	4.9	-4.1	8.72*	64.4*	-56*	Gal4-VP16 ctr=12.2;COUP-TFII conf=52.3*
O=[N+]([O-])c1ccc(C[n+]2c(-c3ccccc3)cc(-c3ccccc3)cc2-c2ccccc2)cc1	11.9	-20.6	i	6.9	-0.2	i	49.2*	-47.2*
O=[N+]([O-])c1ccc(N2CCCNCC2)c2ncccc12	-12.3	-17.1	i	-2.2	-10.8	9.25*	48.1*	-88.6*
CCOC(=O)C1=C(C(=O)OCC)C2(c3ccccc3)c3ccccc3C1(C)N2C (configuration not stated)	6.6	.	.	.	-6.3	.	.	.
C[C@@H]1CNCCN1c1ccc(N2CC[C@@H](O)C2)c(C#N)c1	3.5	.	.	.	-9.6	.	.	.
Cc1cc(N2CCNC[C@@H]2C)ccc1N1CCN[C@@H](C)C1	15.2	.	.	.	-6.9	.	.	.
CN(C)C(=O)Nc1cccc(OC(=O)N(C)C)c1	-5.2	-0.1	i	1.8	-0.7	i	.	.
Cn1cc(P(=S)(c2ccccc2)c2ccccc2)c2ccccc21	-16.7	.	.	.	.	.	.	.
SMILES	NR2F2 inh	NR2E3 ag-1	CHT inh	NR2E3 ag-2	GalR3 antagonist	CHT PAM	CHT activ conf	HEK293 MP dye	others
c1ccc(-c2ccncc2)cc1	1.4	-13.3	.	.	-5.0	.	.	.
CNC(=O)C[C@H]1CC[C@@H]2NC[C@H](O)COC[C@H]2O1	-16.7	.	.	.	-1.1	.	.	.
CCCCCn1c(=O)c(C(=O)NCc2ccncc2)c(O)c2ccccc21	-1.7	-18.8	i	-1.2	-1.2	i	31.3*	i
CC1C2Cc3ccc(O)cc3C1(C)CCN2CC1CC1 (configuration not stated)	6.2	.	.	.	-4.9	.	.	.
CC(C)(C)n1nnnc1C(c1ccnc2ccccc12)N1CCC2(CC1)C(=O)NCN2c1ccccc1 (configuration not stated)	-9.4	-3.8	.	.	-5.7	.	.	.
Cc1ccc(-c2cc(-c3ccc(C)cc3)[n+](-c3ccc(C(=O)[O-])cc3)c(-c3ccc(C)cc3)c2)cc1	7.3	0.3	i	2.1	-1.1	9.72*	11.6*	-34.9*
CC(C)(C)n1nnnc1C1CN=C(c2ccccc2)c2cc(Cl)ccc2N1 (configuration not stated)	1.3	.	.	.	.	.	.	.
C[n+]1c(-c2ccccc2)c2cc(N)ccc2c2ccc(N)cc21	-24.7	13.5	i	-5.1	-1.0	9.25*	37.9*	-77.1*
NCCNc1ccc([N+](=O)[O-])c2cccnc12	12.4	15.4	i	-5.6	-5.3	6.56*	32.5*	-72.2*
COc1cc2nc(N3CCN(C(=O)C4CCCO4)CC3)nc(N)c2cc1OC (configuration not stated)	-15.2	1.5	i	-0.9	.	8.31*!	42.6*	-27.6*
CC(=O)NCC1=C(c2ccc(S(C)(=O)=O)cc2)C[C@@H]2CC[C@H]1N2CCOc1ccccc1	8.6	.	.	.	-6.4	.	.	.
